Results taken from PMC9301635 (ACS Omega, 2022).
Like-named read-outs stand apart in the source and are kept apart here.

Legend:
ovine COX-1 = biological target: T1, ovine COX-1 (Ovis aries, UniProt P05979); experiment: COX Fluorescent Inhibitor Screening Assay Kit; assay type: biochemical; settings: for % inhibition @ 100 μM COX-1: 100 μM compound
T1 sequence (P05979 25-600): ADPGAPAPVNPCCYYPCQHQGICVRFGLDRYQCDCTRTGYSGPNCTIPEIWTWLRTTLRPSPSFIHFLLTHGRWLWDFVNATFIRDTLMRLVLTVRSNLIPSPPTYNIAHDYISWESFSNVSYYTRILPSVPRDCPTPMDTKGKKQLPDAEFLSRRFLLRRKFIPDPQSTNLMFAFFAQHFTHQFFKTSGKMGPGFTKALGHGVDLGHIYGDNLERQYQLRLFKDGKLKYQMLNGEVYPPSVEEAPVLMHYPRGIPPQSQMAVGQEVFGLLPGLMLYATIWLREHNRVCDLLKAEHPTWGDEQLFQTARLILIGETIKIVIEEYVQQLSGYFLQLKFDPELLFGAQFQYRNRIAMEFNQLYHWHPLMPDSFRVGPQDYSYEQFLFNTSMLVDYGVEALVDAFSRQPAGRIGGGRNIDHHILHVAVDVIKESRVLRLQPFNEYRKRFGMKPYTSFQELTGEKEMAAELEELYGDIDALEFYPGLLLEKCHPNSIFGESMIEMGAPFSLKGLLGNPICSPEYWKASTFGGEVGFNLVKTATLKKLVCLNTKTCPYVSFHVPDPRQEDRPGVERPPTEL

CT26 [1] = experiment: MTT viability test, CT26; assay type: cell-based, mouse; settings: read-out: IC50 CT26 MTT
Method in brief: (§1)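 Cells were grown in RPMI-1640 with 10% FCS and antibiotics at 37 °C, 5% CO2. Seeding per well was CT26 4 × 10^3, HT-29 1.5 × 10^4, SW480 3 × 10^3 and HCT116 5 × 10^3, with overnight adherence. Test compound came from a 200 mM DMSO stock (≤0.1% DMSO final) and was applied at 0–200 μM for 72 h. Viability was read by MTT or crystal violet, in triplicate.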

HT29 [2] = experiment: MTT viability test, HT29; assay type: cell-based, human; settings: read-out: IC50 HT29 MTT
Method in brief: as §1

SW480 [3] = experiment: Crystal violet; assay type: cell-based, human; settings: read-out: IC50 SW480 CV
Method in brief: as §1

HCT116 [4] = experiment: Crystal violet; assay type: cell-based, human; settings: read-out: IC50 HCT116 CV
Method in brief: as §1

HCT116 [5] = experiment: MTT viability test, HCT116; assay type: cell-based, human; settings: read-out: IC50 HCT116 MTT
Method in brief: as §1

HT29 [6] = experiment: Crystal violet; assay type: cell-based, human; settings: read-out: IC50 HT29 CV
Method in brief: as §1

CT26 [7] = experiment: Crystal violet; assay type: cell-based, mouse; settings: read-out: IC50 CT26 CV
Method in brief: as §1

SW480 [8] = experiment: MTT viability test, SW480; assay type: cell-based, human; settings: read-out: IC50 SW480 MTT
Method in brief: as §1

human COX-2 = biological target: T2, human COX-2 (Homo sapiens, UniProt P35354); experiment: biochemical; assay type: biochemical; settings: for % inhibition @ 100 μM COX-2: 100 μM compound
T2 sequence (P35354 18-604): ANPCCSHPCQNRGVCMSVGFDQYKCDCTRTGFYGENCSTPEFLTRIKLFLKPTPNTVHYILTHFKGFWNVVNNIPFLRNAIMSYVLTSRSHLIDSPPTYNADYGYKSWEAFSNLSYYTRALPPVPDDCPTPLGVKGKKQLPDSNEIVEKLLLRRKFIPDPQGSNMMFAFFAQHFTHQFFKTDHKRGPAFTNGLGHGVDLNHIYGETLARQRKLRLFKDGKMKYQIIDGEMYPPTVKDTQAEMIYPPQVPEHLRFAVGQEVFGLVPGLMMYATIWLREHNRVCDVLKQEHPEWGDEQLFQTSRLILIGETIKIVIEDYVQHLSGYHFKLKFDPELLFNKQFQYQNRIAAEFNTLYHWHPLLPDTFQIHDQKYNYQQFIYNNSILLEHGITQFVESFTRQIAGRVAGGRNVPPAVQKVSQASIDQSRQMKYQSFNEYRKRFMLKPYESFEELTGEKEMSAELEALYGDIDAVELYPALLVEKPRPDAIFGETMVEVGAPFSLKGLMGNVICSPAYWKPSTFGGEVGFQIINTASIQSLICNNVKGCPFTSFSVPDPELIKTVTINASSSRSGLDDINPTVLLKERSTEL

[9] = test system: human breast, bladder, and non-small lung cancer cell lines; settings: read-out: cytotoxic potential; literature data; cited from earlier work
SW480 cells [10] = experiment: Caspase activation, ApoStat flow cytometry, SW480; assay type: cell-based, human; settings: IC50 dose, 72 h, fluorescence-labeled pan-caspase inhibitor
Method in brief: (§2)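 Seeding in six-well plates was HCT116 2 × 10^5/well and SW480 1.5 × 10^5/well. Cells were exposed to test compound (DMSO vehicle, ≤0.1%) for 72 h. They were then stained with the FITC-labelled pan-caspase inhibitor ApoStat according to the manufacturer's protocol. The percentage of caspase-active cells was measured by flow cytometry. Data are representative of three independent experiments.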

COX-1 = settings: read-out: IC50(COX-1) literature value; in blood; cited from earlier work
HCT116 cells [11] = experiment: Caspase activation, ApoStat flow cytometry, HCT116; assay type: cell-based, human; settings: IC50 dose, 72 h, fluorescence-labeled pan-caspase inhibitor
Method in brief: as §2

HCT116 cells [12] = experiment: Cell proliferation, CFSE flow cytometry, HCT116; assay type: cell-based, human; settings: HCT116, IC50 dose, 72 h
Method in brief: (§3)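 HCT116 (2 × 10^5/well) or SW480 (1.5 × 10^5/well) cells were prelabelled with 1 μM CFSE in six-well plates. They were then exposed to test compound in culture medium (≤0.1% DMSO) for 72 h. CFSE dilution was measured by flow cytometry. Data are representative of three independent experiments.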

SW480 cells [13] = experiment: ROS/RNS production, DHR flow cytometry, SW480; assay type: cell-based, human; settings: SW480, IC50 dose, 72 h
Method in brief: (§4)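 HCT116 (2 × 10^5/well) and SW480 (1.5 × 10^5/well) cells in six-well plates were treated with test compound for 72 h. Treatment was in culture medium containing 1 μM dihydrorhodamine 123 (≤0.1% DMSO). Intracellular ROS/RNS was measured as fluorescence by flow cytometry. Data are representative of three independent experiments.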

HCT116 cells [14] = experiment: ROS/RNS production, DHR flow cytometry, HCT116; assay type: cell-based, human; settings: HCT116, IC50 dose, 72 h
Method in brief: as §4

SW480 cells [15] = experiment: Cell proliferation, CFSE flow cytometry, SW480; assay type: cell-based, human; settings: SW480, IC50 dose, 72 h
Method in brief: as §3

| Molecule | % inhibition @ 100 μM COX-1 (ovine COX-1; no BSA) [%] | IC50 (CT26 [1]; 72 h, COX-2 +) [µM] | IC50 (HT29 [2]; 72 h, COX-2 +) [µM] | IC50 (SW480 [3]; 72 h, COX-2 –) [µM] | IC50 (HCT116 [4]; 72 h, COX-2 –) [µM] | IC50 (HCT116 [5]; 72 h, COX-2 –) [µM] | IC50 (HT29 [6]; 72 h, COX-2 +) [µM] | IC50 (CT26 [7]; 72 h, COX-2 +) [µM] | IC50 (SW480 [8]; 72 h, COX-2 –) [µM] | % inhibition @ 100 μM COX-2 (human COX-2; no BSA) [%] | caspase activation, % SW480 cells (SW480 cells [10]) [%] | caspase activation, % HCT116 cells (HCT116 cells [11]) [%] | also measured |
| --- | --- | --- | --- | --- | --- | --- | --- | --- | --- | --- | --- | --- | --- |
| Sodium rac-[N-(7,8-dicarba-closo-dodecaboran-6-yl)-2-benzonitrile] [compound 5] | 83 | 167 ± 8.8 | 141 ± 7.8 | 84 ± 3.3 | 115 ± 6 | 129 ± 10 | 182 ± 1.7 | 150 ± 4.9 | 121 ± 4.5 | 76 |  |  | IC50 (ovine COX-1; read-out: IC50 COX-1, no BSA): 40 µM; IC50 (human COX-2; read-out: IC50 COX-2, no BSA): 33 µM |
| Cc1cccc(Nc2ccccc2C(=O)O)c1C [compound 1, Mefenamic acid, reference compound] |  |  |  |  |  |  |  |  |  |  | 5.2 | 0.5 | IC50 (ovine COX-1): 0.12 µM; inhibition plateau COX-1 (ovine COX-1; concentration range between 1 and 100 μM): around 60%; inhibition at 100 µM (ovine COX-1; read-out: % inhibition @ 100 μM COX-1): 59%; IC50 (CT26 [1]; Mus musculus, CT26, 72 h): 114 ± 4.2 µM; IC50 (HT29 [2]; Homo sapiens, HT-29, 72 h): > 200 µM; IC50 [9]: ~20 µM; IC50 (SW480 [3]; Homo sapiens, SW480, 72 h): 120 ± 6.1 µM; IC50 (HCT116 [4]; Homo sapiens, HCT-116, 72 h): 101 ± 6.5 µM; IC50 (HCT116 [5]; Homo sapiens, HCT-116, 72 h): 96.2 ± 7.9 µM; IC50 (HT29 [6]; Homo sapiens, HT-29, 72 h): > 200 µM; IC50 (CT26 [7]; Mus musculus, CT26, 72 h): 163 ± 2 µM; IC50 (COX-1): 1940 nM; IC50 (SW480 [8]; Homo sapiens, SW480, 72 h): 104 ± 6.4 µM; IC50 COX-2 (human COX-2): no IC50 value could be determined; inhibition at 100 µM (human COX-2; read-out: % inhibition @ 100 μM COX-2): 20% |
| N-(1,12-Dicarba-closo-dodecaboran-2-yl)-2-benzonitrile [4b] | 12 | > 200 | > 200 | > 200 | > 200 | > 200 | > 200 | > 200 | > 200 |  |  |  |  |
| N-(1,12-Dicarba-closo-dodecaboran-2-yl)-2-benzoic acid [4c] | 7 | 72.6 ± 4.5 | 165 ± 0.3 | 76.4 ± 3.5 | 77.4 ± 3.4 | 67.6 ± 1.3 | > 200 | 137 ± 3.1 | 77.8 ± 0.4 |  |  |  |  |
| N-(1,2-Dicarba-closo-dodecaboran-9-yl)-2-benzonitrile [2b] | 32 | 38.3 ± 0.4 | 45.6 ± 2.7 | 24 ± 0.8 | 35.5 ± 3.1 | 34.4 ± 1.8 | > 200 | 47.2 ± 2.3 | 39 ± 1.2 | 28 | 3.2 | 1.1 | cell division rate vs untreated cells (HCT116 cells [12]): remarkably lower; ROS/RNS production (SW480 cells [13]): increased; ROS/RNS production (HCT116 cells [14]): increased; cell division rate vs untreated cells (SW480 cells [15]): remarkably lower |
| N-(1,7-Dicarba-closo-dodecaboran-9-yl)-2-benzonitrile [3b] | 22 | 22.4 ± 1.7 | 46.4 ± 2.9 | 24.9 ± 1.8 | 31.8 ± 2.3 | 28.2 ± 1.8 | 116 ± 2.2 | 37.4 ± 1.2 | 23.8 ± 2.1 | 13 | 6.8 | 5.6 | cell division rate vs untreated cells (HCT116 cells [12]): remarkably lower; cell division rate vs untreated cells (SW480 cells [15]): remarkably lower |
| N-(1,2-Dicarba-closo-dodecaboran-9-yl)-2-benzoic acid [2c] |  | 61.6 ± 0.1 | 183 ± 3.7 | 75.6 ± 4 | 83.6 ± 3.8 | 74.6 ± 4.8 | > 200 | 93.3 ± 5.7 | 77.6 ± 0.1 |  |  |  |  |
| N-(1,7-Dicarba-closo-dodecaboran-9-yl)-2-benzoic acid [3c] | 11 | 76.5 ± 2.8 | 184 ± 4.5 | 117 ± 7.9 | 147 ± 8.6 | 93.2 ± 7.6 | > 200 | 160 ± 6.6 | 90.6 ± 3.3 |  |  |  |  |
